Each structure is given as a SMILES string.

The species named for test [1] is Homo sapiens. The test can be described thus: Compound was tested for its effect on the growth of human T4+ lymphocytes (C8166) in culture at 1000 uM. Format: functional.
The species entered for test [2] is Homo sapiens. Description: Compound was tested for its effect on Reverse Transcriptase (RT) production by HIV-Infected Human T4+ Lymphocytes (C8166) at 2 uM. Format: functional.
Test [3] is filed under the species Homo sapiens. The test can be described thus: Compound was tested for its effect on the growth of human T4+ lymphocytes (C8166) in culture at 100 uM. The class given is functional.
The species entered for test [4] is Homo sapiens. Description: Compound was tested for its effect on the growth of human T4+ lymphocytes (C8166) in culture at 500 uM. The class given is functional.
For test [5], the species on record is Homo sapiens. Description: Compound was tested for its effect on Reverse Transcriptase (RT) production by HIV-Infected Human T4+ Lymphocytes (C8166) at 100 uM. Format: functional.
For test [6], the species on record is Homo sapiens. Description: Compound was tested for its relative effect on p24 viral core protein production by HIV -infected human T4+ lymphocytes (C8166) at 100 uM. The class given is functional.
For test [7], the species on record is Homo sapiens. The test can be described thus: Compound was tested for its effect on Reverse Transcriptase (RT) production by HIV-Infected Human T4+ Lymphocytes (C8166) at 20 uM. The class given is functional.
The species named for test [8] is Homo sapiens. Description: Compound was tested for its effect on the growth of human T4+ lymphocytes (C8166) in culture at 10 uM. Format: functional.
The species named for test [9] is Homo sapiens. The test can be described thus: Compound was tested for its relative effect on p24 viral core protein production by HIV -infected human T4+ lymphocytes (C8166) at 200 uM. Format: functional.
For test [10], the species on record is Homo sapiens. The test can be described thus: Compound was tested for its relative effect on p24 viral core protein production by HIV -infected human T4+ lymphocytes (C8166) at 20 uM. Format: functional.
The species named for test [11] is Homo sapiens. Description: Compound was tested for its effect on Reverse Transcriptase (RT) production by HIV-Infected Human T4+ Lymphocytes (C8166) at 200 uM. The class given is functional.
For test [12], the species on record is Homo sapiens. The test can be described thus: Compound was tested for its effect on the growth of human T lymphocytes (SupT1) in culture at 100 uM. The class given is functional. In short, it runs like this:
(§1)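 Uninfected lymphocyte lines (Raji B cells or SupT1 T cells) kept in growth medium and given drug dilutions. After 48 h, cells stained with trypan blue and counted. Viable cells (dye exclusion) expressed as percentage of untreated controls. Values from a typical experiment.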

For test [13], the species on record is Homo sapiens. The test can be described thus: Compound was tested for its effect on the growth of human B lymphocytes (Raji) in culture at 100 uM. The class given is functional. The essentials:
as §1

Test [14] is filed under the species Homo sapiens. Description: Compound was tested for its effect on the growth of human B lymphocytes (Raji) in culture at 10 uM. Format: functional. The essentials: as §1
The subject of test [15] is SC-1 (Mus musculus). Description: Compound was tested for its effect on the growth of mouse fibroblasts (SC-1) in culture at 10 uM.
Test [16] concerns SC-1 (Mus musculus). Description: Compound was tested for its effect on the growth of mouse fibroblasts (SC-1) in culture at 100 uM.
For test [17], the species on record is Homo sapiens. Description: Compound was tested for its effect on the growth of human T lymphocytes (SupT1) in culture at 500 uM. The class given is functional. In short, it runs like this: as §1
For test [18], the species on record is Homo sapiens. The test can be described thus: Compound was tested for its effect on the growth of human T lymphocytes (SupT1) in culture at 10 uM. Format: functional. The essentials:
as §1

In test [19] the test system is SC-1 (Mus musculus). Description: Compound was tested for its effect on the growth of mouse fibroblasts (SC-1) in culture at 1 uM.
The species named for test [20] is Homo sapiens. The test can be described thus: Compound was tested for its effect on the growth of human B lymphocytes (Raji) in culture at 1000 uM. The class given is functional. The essentials: as §1
The species named for test [21] is Homo sapiens. Description: Compound was tested for its effect on the growth of human B lymphocytes (Raji) in culture at 1 uM. The class given is functional. In short, it runs like this: as §1
Test [22] is filed under the species Homo sapiens. Description: Compound was tested for its effect on the growth of human T lymphocytes (SupT1) in culture at 1 uM. Format: functional. The essentials: as §1
The species named for test [23] is Homo sapiens. The test can be described thus: Compound was tested for its effect on the growth of human T lymphocytes (SupT1) in culture at 1000 uM. Format: functional. In short, it runs like this: as §1
The species entered for test [24] is Homo sapiens. The test can be described thus: Compound was tested for its effect on the growth of human B lymphocytes (Raji) in culture at 500 uM. Format: functional. The essentials:
as §1

The species entered for test [25] is Homo sapiens. The test can be described thus: Compound was tested for its effect on reverse transcriptase of HIV-infected human T4+ lymphocytes (C8166) at 20 uM. Format: functional. The essentials: (§2)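 C8166 T4+ cells (~2 × 10⁵ per well) exposed to drug dilutions, then infected with 2500 RT units of cell-free HIV HXBc2 strain; FBS heat-inactivated (55 °C, 60 min) or not. Drug-containing medium replaced every 3 days. On day 6, RT activity measured in cell supernatants and compared with untreated controls.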

For test [26], the species on record is Homo sapiens. The test can be described thus: Compound was tested for its effect on reverse transcriptase of HIV-infected human T4+ lymphocytes (C8166) at 2 uM. The class given is functional. In short, it runs like this:
as §2

Turning to `Nc1nc(Cl)nc2c1ncn2C1CCC(CO)O1` (configuration not stated), the Control turned out to be 0% in the test listed under Homo sapiens [1]; 100% in the test filed under Homo sapiens [2]; 77% in the test filed under Homo sapiens [3]; 37% in the test filed under Homo sapiens [4]; 3% in the test filed under Homo sapiens [5]; 57% in the test listed under Homo sapiens [7]. Further, the Control was 94% in the test listed under Homo sapiens [8] and below 1% in the test listed under Homo sapiens [11]. Further, the figures for the p24 in the test filed under Homo sapiens [6], in the test listed under Homo sapiens [9] and in the test filed under Homo sapiens [10] were 2.2 ng/mL, 0.2 ng/mL and 16 ng/mL, respectively.

Take `Nc1ncnc2c1ncn2[C@H]1CC[C@@H](CO)O1`: the Control is recorded as 91% in the test listed under Homo sapiens [1]; 25% in the test filed under Homo sapiens [2]; 116% in the test listed under Homo sapiens [3]; 90% in the test filed under Homo sapiens [4]; below 1% in the test filed under Homo sapiens [5]; 25% in the test filed under Homo sapiens [7]. Further, the Control in the test filed under Homo sapiens [8] is 116%; in the test listed under Homo sapiens [11], below 1%. The p24 came to 1.8 ng/mL in the test listed under Homo sapiens [6], 0.2 ng/mL in the test listed under Homo sapiens [9] and 28 ng/mL in the test listed under Homo sapiens [10].

`Nc1nc(Cl)nc2c1ncn2C1OC(CO)CC1O` (configuration not stated): the Control in the test filed under Homo sapiens [12] amounted to 73%; in the test listed under Homo sapiens [13], 43%; in the test listed under Homo sapiens [14], 69%; in the test on SC-1 (Mus musculus) [15], 53%; with SC-1 (Mus musculus) [16] it was 2%; in the test filed under Homo sapiens [17], 13%. The Control in the test filed under Homo sapiens [18] amounted to 81%; in the test with SC-1 (Mus musculus) [19], 82%; in the test filed under Homo sapiens [20], 3%; in the test filed under Homo sapiens [21] it was 98%; in the test listed under Homo sapiens [22] it was 100%; in the test filed under Homo sapiens [23] it was 8%. In addition, in the test filed under Homo sapiens [24], the Control was determined as 8%.

Turning to `Nc1nc(Cl)nc2c1ncn2C1C=CC(CO)O1` (configuration not stated), the values for the Control in the test filed under Homo sapiens [25] and in the test filed under Homo sapiens [26] were 25% and 53%, respectively.

The record behind these values is ChEMBL document CHEMBL1124618, “Synthesis of the 2-chloro analogues of 3'-deoxyadenosine, 2',3'-dideoxyadenosine, and 2',3'-didehydro-2',3'-dideoxyadenosine as potential antiviral agents” (1989).
